Screens from PubChem.
KCNK9 block = inhibitors of human KCNK9 two-pore domain potassium channel. 1.2% of 310,000 active. AID 488922. B-score at 10 µM. HEK293 KCNK9, FluxOR thallium flux fluorescence; stronger effect = lower value. Q9NPC2;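 active = ratio B-score over 3 SD below the library mean, with starting fluorescence within 5 SD of its mean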;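 also: negative B-score means less thallium flux so channel inhibition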
KCNK3 block = human KCNK3 channel inhibition, primary screen; O14649; CHO-KCNK3 thallium flux, FluxOR fluorescence; stronger effect = lower value; B-score at 10 µM; 0.84% of 340,000 active;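 active = B-score under library mean minus 4 SD, starting fluorescence ratio at most library mean plus 5 SD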;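 also: more negative B-score means stronger inhibition of thallium flux through KCNK3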
KCNQ1 inh = blocks the human KCNQ1 potassium channel | 1.3% of 310,000 active | B-score at 10 µM | P51787 | CHO-K1 KCNQ1, FluxOR thallium flux fluorescence; stronger effect = higher value;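 active = compounds whose thallium flux B-score, printed positive for inhibition, exceeds three library SD while starting fluorescence stays within three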;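 also: channel opened by potassium depolarization with thallium stimulus after 20 min compound exposure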
KCNQ1 act = human KCNQ1 channel potentiation or activation. B-score at 10 µM. 0.35% of 310,000 active. AID 2648. CHO-K1 KCNQ1, thallium flux FluxOR fluorescence; stronger effect = higher value. P51787;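 active = fluorescence ratio B-score, a plate-corrected score, at least three library SD, with initial intensity B-score within 5 SD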
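assay system = KCNQ1-transfected CHO-K1 cells | medium = assay buffer with matched DMSO | probe or stimulus = depolarizing K+/Tl+ stimulus, K2SO4 and Tl2SO4 each 12.5 mM in 5x stock | dosing = single dose | incubation = dye 90 min, compound 20 min, room temperature | detection = kinetic FluxOR fluorescence, 10 s baseline plus 110 s post-stimulus | evaluation = ratio B score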
Kir21 block = blocks the mouse Kir2.1 inward-rectifier potassium channel. HEK293-Kir2.1, FluxOR thallium flux fluorescence; stronger effect = lower value. B-score at 10 µM. AID 1672. 0.85% of 310,000 active;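 active = fluorescence ratio B-score at or below minus 3 SD of library scores, with starting-brightness B-score within 2 SD, cut at about -4.2 in these data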;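 also: channel flux triggered by added potassium and thallium sulfate stimulus; B-score of peak minus minimum fluorescence over baseline after thallium stimulus; more negative B-score means stronger Kir2.1 block with less thallium influx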
hERG rescue = shields human hERG channel from block by proarrhythmic agents. Q12809. CHO-hERG, FluxOR thallium flux, dofetilide IC70 present. activation (rescue from dofetilide block), less the hit threshold, % at 10 µM. 0.51% of 310,000 active;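 active = activation above the mean of controls blocked by dofetilide plus 5 SD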;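 also: thallium influx through hERG after potassium depolarization seen as dye fluorescence rise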
KCNK9 block conf = human KCNK9 inhibitor confirmation; 43% of 4,900 active; HEK293 KCNK9 cells, FluxOR thallium flux fluorescence; inhibition, % at 10 µM; AID 492992; shares compounds with KCNK9 block;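 active = thallium signal inhibited by more than 5 SD of the compound-free buffer control wells, on both duplicate plates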;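 also: 0% = assay buffer control wells without compound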
Kir21 sel = selectivity of KCNK9 modulators against mouse Kir2.1 | shares compounds with KCNK9 block | Kir2.1 cells, FluxOR thallium flux fluorescence | inhibition, % at 10 µM | 4% of 4,900 active | AID 492993;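 active = thallium signal drop more than 5 SD beyond the mean of the no-compound control wells, seen in both duplicate plates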;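 also: signal is fluorescence rise after thallium addition divided by baseline fluorescence; plate controls were assay buffer only for no effect and full block by chlorpromazine control for full effect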
KCNK9 uninduced = non-induced cell nonspecific activity of KCNK9 modulators; AID 492997; 40% of 4,900 active; non-induced KCNK9-HEK293, FluxOR thallium flux; shares compounds with KCNK9 block; inhibition, % at 10 µM;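 active = thallium signal drop beyond 5 SD of the untreated control mean, on both duplicate plates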;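 also: plate controls were buffer only IC0 wells for no effect and SID17386958 at its maximal inhibitory level for full effect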
KCNK3 confirm = human KCNK3 channel inhibition, confirmation assay. CHO-KCNK3 thallium flux, FluxOR fluorescence; 0% buffer, 100% carvedilol maximal block. AID 651638. shares compounds with KCNK3 block. ratio percent of control, % at 10 µM. 99% of 2,400 active;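 active = ratio percent of control, averaged over triplicates, above buffer control mean plus 5 SD, cut at about 64% in these data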;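 also: ratio is the fluorescence rise from min to max over baseline after thallium stimulus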
KCNK3 uninduced = activity in cells without induced KCNK3 expression. shares compounds with KCNK3 block. non-induced KCNK3 parental cells, FluxOR thallium flux; stronger effect = lower value. thallium flux ratio (lower = more inhibition) at 10 µM. 40% of 2,400 active;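 active = thallium flux ratio, averaged over three wells, more than 5 SD below the buffer control mean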;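 also: host cells are CHO cells without KCNK3 induction; ratio is peak minus trough fluorescence over baseline then normalized to buffer controls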
The depositor's hits bear a star; i = inactive; . = not tested or not shown. Sampled rows, rich in hits. Any-hit rate of the full collection: about 3.7%.

SMILES	KCNK9 block	KCNK3 block	KCNQ1 inh	KCNQ1 act	Kir21 block	hERG rescue	KCNK9 block conf	Kir21 sel	KCNK9 uninduced	KCNK3 confirm	KCNK3 uninduced
COc1ccc(C(=O)NCc2nnc(SCC(=O)Nc3ccccc3OC)n2C)cc1	i	i	i	i	0.5	-4.6	i	i	i	.	.
O=C(Nc1nc2c(s1)CCCC2)c1nn(Cc2ccccc2)c(=O)c2ccccc12	-13.9*	-8.96*	i	i	0.5	-7.0	72.5%*	i	i	100.7*	i
COc1ccc(CN(C)C(=O)c2oc3ccccc3c2CSC)cc1F	-12.1*	-11.4*	i	i	-0.01	-9.0	67.0%*	i	30.0%*	104.0*	i
CCOC(=O)c1ccc(N2C(=O)c3n[nH]c(-c4ccco4)c3C2c2ccc([N+](=O)[O-])cc2)cc1 (stereo not drawn)	-8.33*	-9.77*	i	i	-0.01	-5.0	55.5%*	i	42.0%*	138.3*	0.106*
c1ccc(Cn2c(NCc3ccncc3)nc3ccccc32)cc1	i	i	i	i	-1.92	-12.5	.	.	.	.	.
COc1nc(N2CCCCCC2)nc(N2CCCCCC2)n1	-10.9*	i	i	i	-0.94	-12.4	i	i	53.5%*	99.0*	i
C#CCOc1nc(Nc2cccc([N+](=O)[O-])c2)nc(OCC#C)n1	-17.7*	-10.9*	i	i	-1.42	-11.7	51.0%*	i	i	107.0*	i
Clc1ccc(CN(CC2CCCO2)C(c2cccs2)c2nnnn2C2CCCC2)cc1 (stereo not drawn)	-17.4*	-8.9*	6*	i	-1.48	-13.0	60.0%*	i	48.5%*	110.3*	0.153*
COC(=O)c1cc(C)sc1NC(=S)N1CCN(CCc2ccccc2)CC1	i	-10.2*	i	i	-0.44	-16.7	i	i	i	104.0*	i
CCN(CC)C(=O)CSc1nc2sc3c(c2c(=O)n1-c1ccc(C)cc1)CC(C)(C)SC3	i	-17.3*	i	i	1	-6.8	i	i	25.5%*	120.7*	0.14*
CCOC(=O)c1c(C)[nH]c(C(=O)N(C)CC(=O)Nc2ccc(OC)cc2)c1C	.	i	.	.	.	.	.	.	.	.	.
N#CCSc1ccc2nc(-c3ccccc3)cn2n1	i	i	i	i	0.64	-7.9	.	.	.	.	.
CSc1cccc(NC(=O)c2cccc3cccnc23)c1	-9.6*	-9.71*	i	i	-1.32	-4.3	27.5%*	i	31.5%*	88.0*	i
Cc1ccc(-c2cc(C(=O)Nc3ccncc3)c3ccccc3n2)cc1	i	i	i	i	-2.63	-7.3	.	.	.	.	.
O=C(NNC(=O)c1ccc(Oc2ccc(C3SCCS3)cc2)o1)c1ccc(Cl)cc1	i	i	i	i	2	-10.2	.	.	.	.	.
Cn1cccc1-c1nc2ccc(NC(=O)c3cccs3)cc2[nH]1	-9.99*	-11.8*	i	i	-0.84	-21.8	45.5%*	i	i	141.0*	0.125*
O=C1CCC(/C=C/c2ccccc2)=NN1Cc1ccc(Cl)c(Cl)c1	i	i	i	i	0.47	-4.8	i	i	i	.	.
COC(=O)C1=C(C)N=C2SC(C#N)=C(N)N2C1c1ccc(OCc2ccccc2)cc1 (stereo not drawn)	-16.6*	-9.91*	i	i	-2.39	-5.6	74.0%*	i	52.0%*	96.7*	0.149*
CC(C)N(C(=S)NC1CCCCC1)c1ccccc1	i	.	i	i	-2.61	-20.8	.	.	.	.	.
COc1ccc(C(=O)OC(C(=O)c2ccccc2)c2ccccc2)cc1 (stereo not drawn)	-18.6*	-9.6*	i	i	-0.63	-4.1	77.0%*	i	46.5%*	115.3*	i
Oc1ccccc1/C=N/NC(=S)NC1CC2C=CC1C2 (stereo not drawn)	i	i	i	i	-0.8	-13.9	.	.	.	.	.
CN(Cc1ccc(F)cc1)C(=O)c1cc(COc2ccc(-n3cncn3)cc2)on1	i	i	i	i	-0.34	-16.4	.	.	.	.	.
COc1ccc(O)c(/C=N/Nc2nc(C)cc(-c3ccccc3)n2)c1	-15.4*	-9.96*	i	i	0.4	-13.3	51.0%*	i	23.0%*	119.7*	0.135*
CCOc1cc(C2NC(=O)NC2=O)ccc1O (stereo not drawn)	i	i	i	i	0.79	-3.4	.	.	.	.	.
CC(Oc1ccc(Cl)cc1)c1ccnn1S(=O)(=O)c1ccc(Cl)cc1 (stereo not drawn)	-14.9*	-13.5*	i	i	0.31	-11.8	58.0%*	44.5%*	58.0%*	113.7*	0.156*
SMILES	KCNK9 block	KCNK3 block	KCNQ1 inh	KCNQ1 act	Kir21 block	hERG rescue	KCNK9 block conf	Kir21 sel	KCNK9 uninduced	KCNK3 confirm	KCNK3 uninduced
CCCCN(CCCC)c1nc(-c2ccncc2)nc2ccccc12	-9.12*	-9.38*	i	i	-0.11	-32.3	i	i	33.5%*	68.0*	i
Cc1cc(C)cc(C(=O)NC(=S)Nc2ccc(Cc3ccncc3)cc2)c1	i	-9.98*	i	i	-3	-10.4	i	i	i	98.0*	i
COc1ccccc1-c1c(C)oc2c(CN3CCCCC3C)c(O)ccc2c1=O (stereo not drawn)	i	i	i	i	1.56	-1.9	.	.	.	.	.
OC1(c2ccccc2)CNCCc2ccccc21 (stereo not drawn)	i	i	i	i	-0.05	-6.1	.	.	.	.	.
N#CCSc1nc2c(c(C3CC=CCC3)c1C#N)CCC2 (stereo not drawn)	-8.42*	i	i	i	0.61	-13.8	34.5%*	i	41.5%*	107.3*	i
CC(C)OC(=O)COc1ccc(-c2ccccc2)cc1	-9.24*	-11.1*	i	i	1.03	-5.0	i	i	i	96.7*	i
CCNC(=O)CNC(=O)c1nn(Cc2ccccc2)c(=O)c2ccccc12	-10.3*	-13*	i	i	-0.27	1.9	60.0%*	i	23.5%*	102.0*	i
